Assay: Toxicity liver stage against HepG2, at 10uM
Format: cell-based
Set-up: test concentration 10 uM, cell line HepG2-A16-CD81EGFP
Details: human, HepG2-A16-CD81EGFP cells; read-out: INHIBITION
In short: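 Uninfected HepG2-A16-CD81EGFP cells, 3 × 10^3 per well, 1536-well, plated on prespotted compound at 10 μM final, parasite-free screening media added to match infected plates; puromycin 10 μM positive, DMSO 0.5% negative; run in parallel with 48 h PbLuc assay at 37 °C, 5% CO2; viability by CellTiter-Glo luminescence, normalized to controls.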

Row | Structure (SMILES) | cytotoxicity at 10 µM [%]
1 | Cn1ccc2c(C(=O)N3CCC4(CCOC4)C3)cccc21 (configuration not stated) | -152
2 | Cn1c(N2CCOCC2)nc2cc(C(=O)N3CCC(O)(CO)C3)ccc21 (configuration not stated) | -4.62
3 | CC(C)NC(=O)CS(=O)(=O)Cc1cc(Cl)c2c(c1)OCCO2 | -4.53
4 | Cc1noc(C2CCN(C(=O)CCc3nccs3)CC2)n1 | -5.43
5 | Cc1cc(C2CCCN(CCc3ccc4c(c3)CCO4)C2)n[nH]1 (configuration not stated) | -7.66
6 | CN1CCNC(Cc2ccc(-c3ccccc3)cc2)C1=O (configuration not stated) | -41.9
7 | Cc1cccc2c(CCNC(=O)[C@H](N)c3ccccc3)c[nH]c12 | -3.55
8 | COc1cccc(CN2CCc3nc4ccsc4c(=O)n3CC2)c1 | -26.5
9 | Cc1cc(C2CCN(C(=O)c3cnn(C)c3)CC2)ccn1 | -17.8
10 | CC1CCCCN1c1nc2c(c(=O)[nH]1)CCN(Cc1ccccc1O)C2 (configuration not stated) | -1.97
11 | CC(NCc1ccc(OCC(N)=O)cc1)c1ccc2c(c1)CCCC2 (configuration not stated) | -0.699
12 | CN(CC(=O)NC(c1ccc(F)cc1)C(F)(F)F)S(C)(=O)=O (configuration not stated) | -11.9
13 | c1ccc(OCc2nnc3n2CCN(CC2CC2)C3)nc1 | -0.945
14 | O=C(Nc1ccccc1Oc1cccc(F)c1)NC1CCS(=O)(=O)C1 (configuration not stated) | -6.07
15 | Cc1ccc(CN(C)C(=O)NCC(C)(C)NS(C)(=O)=O)s1 | -0.422
16 | CC(O)CN1CCN(C(=O)c2ccc(N(C)C)nn2)CC1 (configuration not stated) | -13.4
17 | O=c1[nH]c2c(c(=O)n1C1CCCCC1)CCC2Nc1ccccc1 (configuration not stated) | 0.795
18 | COc1ccc(C(=O)Nc2ccccc2C(C)C)c(OC)n1 | 3.66
19 | CN1CC(=O)N(c2cccc(F)c2)CC12CCN(Cc1ccco1)C2 (configuration not stated) | 4.06
20 | Cc1ccnc2c1NC(=O)CN2C(=O)CCc1cccs1 | -19.5
21 | Cc1noc([C@]23COC[C@H]2CN(C(=O)Cc2ccsc2)C3)n1 | -95.9
22 | COCCN1CCN(Cc2ccc(F)c(C)c2)[C@H]2CS(=O)(=O)C[C@H]21 | -25.5
23 | Cc1cnc(CNC(=O)N(Cc2ccccc2)CC(C)(C)O)s1 | -3.22

Row | Structure (SMILES) | cytotoxicity at 10 µM [%]
24 | COc1nccnc1-c1cccc(-c2ccn(CC3COCCO3)n2)c1 (configuration not stated) | -3.65
25 | N#Cc1ccccc1CN1CCCCC1Cn1cncn1 (configuration not stated) | -4.13
26 | Cn1ccnc1-c1nc(NC2CCCC2)ncc1-c1cccc(F)c1 | 14.1
27 | CC(C)NC1CCc2c(ccc(=O)n2CCN2CCCC2=O)C1 (configuration not stated) | 9.52
28 | CCc1nc(C2CCCN2CCc2ccccn2)no1 (configuration not stated) | -7.03
29 | CCN1CCN(c2nsc(-c3cccnc3)c2C#N)CC1 | -4.2
30 | CCc1nc(CN(C)CC(=O)OC(C)(C)C)cs1 | 3.91
31 | CC(C)n1ncc2cc(NC(=O)N3CCC(N4CCCC4)C3)cnc21 (configuration not stated) | -8.58
32 | O=C(NC1CCc2c(ccc(=O)n2CC2CC2)C1)c1cscn1 (configuration not stated) | -104
33 | O=S(=O)(NCc1ccccc1)N(Cc1ccccn1)CC1CCCO1 (configuration not stated) | 1.62
34 | Cc1cnc(C(=O)N2CCCC(c3c(C)c(=O)nc4n3CCC4)C2)cn1 (configuration not stated) | -26.5
35 | Cc1ccc(F)c2c1N(C(=O)Cc1c(C)nn(C)c1C)CCC2 | 12.7
36 | CN(C)C(c1ccccn1)C1CCC(CNC(=O)C2CC2)CC1 (configuration not stated) | 6.6
37 | COc1c(CNCCc2c[nH]c3cc(F)ccc23)c(C)nn1C | -7.53
38 | Cn1c(=O)[nH]c2cc(C(=O)OCC(F)F)ccc21 | -17.3
39 | Cc1noc(C)c1CN(C)C(=O)C1CCCc2ccccc21 (configuration not stated) | 2.45
40 | Cc1nccn1[C@@H]1CC[C@@H](N(C)S(=O)(=O)c2cccc(F)c2)[C@H]1O | -2.4
41 | O=C(CCC1CCCC1)NCCn1nc(C2CCNC2)c2cccnc21 (configuration not stated) | -2.83
42 | CCn1ccnc1C1CCN(C(=O)Nc2ccc(OC)cc2)CC1 | -1.77
43 | Cc1nnc(C(C)Nc2ccc(OCCc3ccccc3)nc2)o1 (configuration not stated) | -4.08
44 | Cc1nc(CN2CCc3nn(C)c(=O)cc3C2)oc1C | -2.74
45 | CC(C)n1nc2c(cc1=O)CN(c1ncnc3ccccc13)CC2 | 52.2
46 | COc1ccc(CCCC(=O)N2CCCC(n3cncn3)C2)cc1 (configuration not stated) | -6.96

Row | Structure (SMILES) | cytotoxicity at 10 µM [%]
47 | C[C@@H]1CN(Cc2nc(C(N)=O)no2)CC[C@@]1(O)C1CCOCC1 | -38.5
48 | CNC(=O)[C@@H](c1ccccc1F)N1CCC[C@H]1C(=O)NC1CCOCC1 | -3.73
49 | Cc1nc(-c2ccsc2)ccc1C(=O)O | -13.8
50 | COc1cc(NC(=O)NCC2CCCO2)cc(OC)c1 (configuration not stated) | 15.6
51 | CN(CC(=O)N1CC(Oc2ccccc2Cl)C1)Cc1ccncc1 | -2.67
52 | CCc1n[nH]c(C2CN(C(=O)c3cnns3)CCO2)n1 (configuration not stated) | -3.43
53 | Cc1ccccc1OCCN1CCCC1CS(N)(=O)=O (configuration not stated) | 18.3
54 | Cc1nc(CN2CCC3(C2)CN(C(=O)c2conc2C)C3)cs1 | -105
55 | CC(C)(C)CC(=O)Nc1cnn(-c2ccccc2S(C)(=O)=O)c1 | 3.69
56 | CCC1CN(CC(=O)Nc2sccc2C#N)CCO1 (configuration not stated) | -9.29
57 | COCCN1C(=O)[C@]2(CC[C@@H]3CN(C(=O)NC4CCCC4)C[C@@H]32)N=C1C | -8.85
58 | CCn1ncc(Cl)c1CN(C)C(=O)CCn1ncc(Br)c1C | 2.93
59 | NS(=O)(=O)CCNC(=O)c1nnn(-c2ccc(F)cc2)c1C1CC1 | -14.3
60 | CN1CCC(N(CCc2ccccc2)C(=O)c2ccoc2)CC1 | -5.42
61 | Nc1nccnc1C1CN(C(=O)COc2cccnc2)CCO1 (configuration not stated) | -1.83
62 | Cc1nc(CN(C)C2CCN(Cc3ccc4c(c3)OCCO4)C2)no1 (configuration not stated) | -4.79
63 | CCc1ccc(CC)c(NCc2cnc(N3CCOCC3)nc2)c1 | 0.898
64 | CC(C)C(NC(=O)Cc1ccccc1)C(=O)NCc1ccc(O)nc1 (configuration not stated) | 0.833
65 | NC(=O)CC1CCN(C(=O)NCc2ccccc2-n2cccn2)CC1 | 2.19
66 | O=C1O[C@@H]2CN(C3CCOCC3)C[C@@H]2N1CCc1cccc(Cl)c1 | -1.11
67 | O=C(N1CCCC(n2cncn2)C1)C1(c2cccc(F)c2)CCC1 (configuration not stated) | 0.322
68 | CC(C)c1nnc(CNc2ccc(SC(F)(F)F)cc2)o1 | 11.5
69 | CCC1CN(Cc2nnc(C3CC3)o2)CCC(=O)N1Cc1ccccc1 (configuration not stated) | 0.0723

Row | Structure (SMILES) | cytotoxicity at 10 µM [%]
70 | CCOc1cncc(N2CCOCC2)n1 | 3.18
71 | c1cc(CN2CCCCC2c2ccc(Nc3cnccn3)nc2)ccn1 (configuration not stated) | 7.38
72 | CC1COCCN1Cc1nc(-c2ccsc2)no1 (configuration not stated) | -17.8
73 | NC(=O)CCNC(=O)NCC1(c2ccccc2Cl)CCC1 | -53.1
74 | Cc1cccc(C(=O)N2CCCCC2c2[nH]ncc2S(C)(=O)=O)c1 (configuration not stated) | -7.44
75 | CC[C@@H]1N(Cc2ccc(OC)cc2)CCC[C@]12CCC(=O)N2CCOC | 14
76 | COc1ccccc1C1(CNc2ccnc(C(=O)N(C)C)c2)CC1 | -1.67
77 | CN(Cc1ccc(C#N)cc1)Cc1noc(C(C)(C)C)n1 | -2.09
78 | COc1ccc(C(=O)N2C[C@@H](NC(=O)N(C)C)[C@H](C(C)C)C2)c(OC)n1 | 3.6
79 | CC(C)(C)c1noc(CCC(=O)N2CCNC(=O)C2)n1 | -4.96
80 | Cc1nc(CN2CCn3cc(CNC(=O)C4CCC4)nc3C2)cs1 | -6.52
81 | Cc1cccc(CN2CCc3ncnc(N4CCN(C)CC4)c3CC2)n1 | -145
82 | Cc1cc(-n2nnc(C(=O)O)c2-c2ccncc2)ccc1F | 6.31
83 | CCNC(=O)C1CCN(c2cc(CC)nc3ccnn23)C1 (configuration not stated) | -8.24
84 | Cc1csc(CNC(=O)Nc2cc(C(F)(F)F)c[nH]c2=O)n1 | -13.7
85 | CC(C)NC(=O)N1CCC2(COCc3cnc(-c4cccnc4)nc32)C1 (configuration not stated) | 1.77
86 | COc1ccc(CC(C)(O)CNC(=O)c2cccs2)cc1 (configuration not stated) | -4.69
87 | CN(C)[C@@H]1CCN(C(=O)Cc2ccc(F)cc2)[C@H]1Cc1cnn(C)c1 | 4.58
88 | CC(C)(N)c1nc(C(F)F)cc(=O)[nH]1 | 11.9
89 | O=C(Nc1cc(F)ccc1OCC1CCCO1)N1CCSCC1 (configuration not stated) | -1.79
90 | CN(Cc1cc(Br)cn1C)C(=O)c1ccsc1 | -10
91 | Cc1ccc(CNC(=O)C2CCN(C(=O)c3ccccc3)CC2)n1C | 1.2
92 | CCc1cnc(CN(C(C)=O)C2CCN(CCS(C)(=O)=O)C2)o1 (configuration not stated) | -17.8

Row | Structure (SMILES) | cytotoxicity at 10 µM [%]
93 | Cc1nc2n(n1)CC(Nc1ccnc(-c3ccccc3)n1)CC2 (configuration not stated) | 3.43
94 | CNC(=O)c1cc(-c2ccccc2OC)[nH]n1 | -2.77
95 | COc1ccccc1OCCN1CCCC(c2cc(C(N)=O)[nH]n2)C1 (configuration not stated) | 3.71
96 | CC1CCN(C)c2ccccc2N1C(=O)c1ccc(=O)n(C)c1 (configuration not stated) | -0.117
97 | COCC1CCN(S(=O)(=O)c2ccc(C(=O)NCC(F)F)cc2)C1 (configuration not stated) | 6.95
98 | O=C1C[C@@H]2CC[C@H](CN1)N2C1CCSCC1 | 0.915
99 | COc1ccc(F)c(F)c1CN1CC(=O)N(c2ccccc2C)CC1C (configuration not stated) | -0.121
100 | CCn1c(C)nnc1SCCNc1cc(OC)ncn1 | 5.87
101 | COc1cc(C#N)ccc1OC12CCCN(CC1)C2 (configuration not stated) | -19.1
102 | CC(C)NC(=O)Cc1cnc(-n2cccc2)s1 | -4.6
103 | CC(C)c1ccc(/C=C/CC(=O)NC2CCN(C(N)=O)C2)cc1 (configuration not stated) | 0.838
104 | COc1ccc(C(C)NCc2c[nH]nc2C)cc1OC (configuration not stated) | -3.75
105 | CS(=O)(=O)NC1CCN(C(=O)NCc2ccccn2)CC1 | -5.04
106 | CNC(=O)c1ccccc1-c1ccc(S(C)(=O)=O)cc1 | -2.07
107 | CC(C)(C)CC(=O)N1CSCC1C(=O)NCc1cccc(C#N)c1 (configuration not stated) | -9.78
108 | CC(C)(C)c1nc(CNc2cc3c(cc2Cl)NC(=O)CO3)no1 | -0.438
109 | Cc1nnc(CN2CCC(c3nc4cc(Cl)ccc4o3)CC2)n1C | -3.49
110 | COc1cccc(OCC2CCCN(C3CCN(C(C)=O)CC3)C2)c1 (configuration not stated) | -18.3
111 | Cc1nnc(NCc2cccnc2OCC(F)(F)F)c(C#N)c1C | -7.77
112 | Cc1nn(C)c(Cl)c1C1CCCN1C(=O)c1nccnc1N (configuration not stated) | -6.9

Reference: ChEMBL document CHEMBL4513216, “Probing the Open Global Health Chemical Diversity Library for Multistage-Active Starting Points for Next-Generation Antimalarials” (ACS Infect Dis, 2020)
